Source: PubChem
PP1 counter: PP1-alpha phosphatase inhibitors, primary screen, counter-screen for PP5 inhibitor project, biochemical, fluorescence, OMFP substrate, single point; purified PP1alpha; Serine/threonine-protein phosphatase PP1-alpha catalytic subunit (Homo sapiens), P62136; AID 2235, 2010; 320,000 compounds, 0.9% hits; inhibition, % at 6.7 µM;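 active = inhibition above the mean inhibition of all tested compounds plus 3 SD, computed separately for each screening campaign, cut at about 15% in these data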
TDP2 absorb: human TDP2 enzyme inhibitors, primary screen, biochemical, epi absorbance, recombinant enzyme. Tyrosyl-DNA phosphodiesterase 2 (Homo sapiens), O95551. T5PNP hydrolysis, p-nitrophenol absorbance 415 nm. inhibition, % at 12.8 µM. 370,000 compounds, 0.34% hits. AID 720702, 2013;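 active = inhibition above the mean of all tested compounds plus 3 SD, set per campaign, cut at about 25% in these data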;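 note: 0% = DMSO with enzyme and 100% = buffer with substrate but no TDP2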
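Read-out basis: percent inhibition. System: recombinant human TDP2. Buffer or medium: Mg2+-containing Tris-HCl buffer, pH 7.5. Repeats: single replicate. Timing: reaction 2 h, 37 °C. Benchmarks: high control without enzyme, low control DMSO plus TDP2. Probe or stimulus: 5 mM T5PNP. Doses: 12.8 µM only. Measured by: epi absorbance of p-nitrophenol freed from T5PNP by hydrolysis.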
GSTO1 inh: inhibitors of recombinant GSTO1, primary screen, counter-screen for RBBP9 inhibitor project, biochemical, fluorescence polarization; activity-based probe fluorescence polarization; inhibition, % at 5.96 µM; 300,000 compounds, 1.1% hits; AID 1974, 2009;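 active = inhibition above the campaign mean inhibition plus 3 SD, cut at about 35% in these data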;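 note: 0% = GSTO1-1 with DMSO and 100% = wells lacking GSTO1-1 enzyme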
Apaf-1 inh: inhibitors of human Apaf-1 apoptosome, primary screen, biochemical, DEVD-Rh110 fluorescence, uHTS | reconstituted apoptosome caspase-3 activity | Apoptotic protease-activating factor 1 (Homo sapiens), O14727 | inhibition, % at 20 µM | 330,000 compounds, 0.71% hits; active = inhibition of at least 40% at 20 µM;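 note: plate controls were DMSO wells for no effect and DEVD-CHO caspase inhibitor wells for full effect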
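Assay system – apoptosome proteins · Medium – Hepes buffer, pH 7.5 · Also added – cytochrome c with DEVD-Rh110 · Timing – 30 min compound preincubation, 50 min activation, room temperature · Detection – Rh110 fluorescence, excitation 480 nm, emission 540 nm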
PP5 primary: PP5 phosphatase inhibitors, primary screen, biochemical, fluorescence; inhibition, % at 6.7 µM; purified PP5c, OMFP substrate fluorescence; 320,000 compounds, 0.18% hits; AID 1987, 2009;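 active = inhibition above the campaign's mean inhibition across all tested compounds plus 3 SD, cut at about 9.5% in these data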;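 note: 0% = DMSO only and 100% = 100 µM cantharidin control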
PP1 inh confirm: PP1 phosphatase inhibitors, confirmation, biochemical, fluorescence, OMFP substrate, triplicate. shares compounds with PP1 counter. purified PP1alpha. inhibition, % at 6.7 µM. 1,900 compounds, 52% hits. AID 2358, 2010;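 active = mean PP1 inhibition above a set limit taken from the earlier primary screen, cut at about 15% in these data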
PP5 inh counter: PP5 phosphatase inhibition by PP1 hits, confirmation, counter-screen for PP1 inhibitor project, biochemical, fluorescence, triplicate; shares compounds with PP1 counter; purified PP5c, OMFP fluorescence; inhibition, % at 6.7 µM; 1,900 compounds, 4% hits;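 active = mean PP5 inhibition over triplicate wells above about 9.5% taken from the earlier PP1 screen, limit read from the data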
An asterisk follows results filed as active; nt = no result given. A selection: hits, their analogues and other compounds. The true share with any hit is near 2.1%.

SMILES	PP1 counter	TDP2 absorb	GSTO1 inh	Apaf-1 inh	PP5 primary	PP1 inh confirm	PP5 inh counter
COc1cnc(-c2ccccn2)nc1N(C)c1ccccc1	28*	1	16	2	5	28*	-2
COC(=O)CCCC1=CC2=C(c3ccccc3)C(=O)C(C)(OC(=O)C3CCCC3)C(=O)C2=CN1C1CCCC1 (centres undefined)	1	20	26	28	0	nt	nt
CC(Cl)C(=O)N1c2ccccc2CCc2ccccc21 (centres undefined)	-2	14	3	3	-3	nt	nt
Cc1ccc2nc(NNC(=O)c3ccc(S(=O)(=O)N4CCc5ccccc5C4)cc3)sc2c1	29*	3	-9	10	1	25*	2
N#Cc1ccc(NC(=O)OC2CC3CC2[C@H]2CCCCN2[C@H]3Cc2ccccc2)cc1 (some centres undefined)	nt	-2	nt	nt	nt	nt	nt
COc1ccc(O)c(/C=N/Nc2nc(Nc3ccccc3)nc(-n3nc(C)cc3C)n2)c1	21*	-11	-35	2	5	25*	5
CC(=O)Nc1cccc(NC(=O)CSc2ncc(C(=O)Nc3ccc(F)cc3)c(=O)n2C)c1	34*	7	3	4	1	2	2
Cc1c(C(=O)O)cccc1-c1ccc(/C=C2/NC(=O)N(c3ccccc3)C2=O)o1	0	-10	6	8	2	nt	nt
O=C(Nc1ccc(Nc2ccncc2)cc1)c1ccc(Nc2ccnc3ccc([N+](=O)[O-])cc23)cc1[N+](=O)[O-]	41*	-19	23	nt	6	-11	1
COc1cccc(/C=N/Nc2cc(N3CCOCC3)ncn2)c1O	25*	-15	31	-4	4	20*	-5
Cc1ccc(S(=O)(=O)N2[C@@H](c3cccc(Cl)c3)C(C(=O)O)=CC[C@H]2c2ccc(C(C)C)cc2)cc1	29*	-8	-66	11	2	21*	2
COC(=O)C1=C(C)N(Cc2ccccc2C(F)(F)F)C(=NCc2cc(OC)c(OC)c(OC)c2)NC1c1cccc(C(F)(F)F)c1 (centres undefined)	nt	3	nt	nt	nt	nt	nt
COc1ccc(NC(=S)NC(NC(=O)c2cccc(C)c2)C(Cl)(Cl)Cl)c([N+](=O)[O-])c1 (centres undefined)	2	-4	-19	12	2	nt	nt
Cc1cccc2sc(NNC(=O)c3ccc(S(=O)(=O)N4CC(C)CC(C)C4)cc3)nc12 (centres undefined)	23*	-4	-5	-17	3	19*	0
O=C(N/N=C/c1cc([N+](=O)[O-])ccc1O)c1cccc2cc[nH]c12	29*	-12	-11	-5	1	20*	-4
c1ccc(-c2nccc(-c3ccc(-n4cnc5ccccc54)cc3)n2)cc1	18*	1	-1	19	3	25*	0
O=C(O)CCN1C(=O)/C(=C/c2cccc(OCc3ccc(F)cc3)c2)SC1=S	nt	-2	nt	nt	nt	nt	nt
CCCCCCCCN1C(=O)[C@@H](CC(=O)NCCCCc2ccccc2)C[C@@]2(C(=O)OC)C1=C[C@H](COCc1ccccc1)O[C@@H]2C	nt	-5	nt	nt	nt	nt	nt
O=C(Nc1nc(-c2ccccn2)cs1)c1ccc2c(c1)OCCO2	39*	-2	4	12	4	43*	-3
Cc1ccc(Nc2c(-c3ccc(N4CCOCC4)cc3)nc3cnccn23)cc1	63*	-22	1	-5	-1	-3	-3
COc1ccc(OC)c(NC(=O)C2C3CCC(O3)C2C(=O)O)c1 (centres undefined)	64*	nt	11	-1	69*	22*	27*
O=C1NC[C@@H](CCCCN2C[C@H](Cc3ccc(O)cc3)N(CCc3ccccc3)C(=O)C2=O)N(CCC2CCCCC2)C1=O	nt	-3	nt	nt	nt	nt	nt
COC1=C[C@H](C(=O)NCc2ccc(Br)cc2)[C@H](C)[C@@H](c2ccccc2)CC1=O	nt	-5	nt	nt	nt	nt	nt
O=C(Nc1ccccc1N1CCCC1)c1cccc(-c2cc3ccccc3oc2=O)c1	18*	2	-1	22	0	19*	-1
Cc1nn(-c2ccccc2)c2sc(C(=O)N3CCC4(CC3)OCCO4)cc12	nt	3	nt	nt	nt	nt	nt
SMILES	PP1 counter	TDP2 absorb	GSTO1 inh	Apaf-1 inh	PP5 primary	PP1 inh confirm	PP5 inh counter
COc1cc(NS(=O)(=O)c2ccc(NC(=S)NC(=O)/C=C/c3ccc(OC)c(OC)c3)cc2)ncn1	0	-2	-1	-13	-1	nt	nt
Cc1ccc(NC(=O)CN2C(=O)N/C(=C/c3cc(C)n(-c4ccc(C(=O)O)cc4)c3C)C2=O)cc1	nt	8	nt	nt	nt	nt	nt
COCCN(C[C@@H]1[C@H](c2ccccc2)[C@H](CO)N1c1nc(C)c(C)s1)S(=O)(=O)c1ccccc1[N+](=O)[O-]	nt	-4	nt	nt	nt	nt	nt
O=C(O)C1=CC[C@@H](c2ccc(Cl)cc2)N(S(=O)(=O)c2ccc(Cl)cc2)[C@H]1c1cccc(Cl)c1	23*	8	-186	24	-3	12	-4
COc1ccc(/C=C/c2nnc(NC(=O)COc3ccc(C)cc3)s2)cc1	18*	-1	0	18	-4	7	-6
Cc1cc(C)cc(C(O)c2ncc(-c3ccccc3C)[nH]2)c1 (centres undefined)	nt	-6	nt	nt	nt	nt	nt
CC[n+]1c(/C=C/N(C)c2ccccc2)oc2ccc(Cl)cc21	-1	4	3	3	2	nt	nt
COCCCNC(=O)C[C@H]1C[C@@]2(C(=O)OC)C(=C[C@H](COCc3ccccc3)O[C@@H]2C)N(CCc2ccc(OC)c(OC)c2)C1=O	nt	-4	nt	nt	nt	nt	nt
COc1ccc(S(=O)(=O)N2CCN(c3nc(-c4cccnc4)nc4ccccc34)CC2)cc1	21*	2	nt	33	2	17*	-1
CN1CCN(C(c2ccc(Cl)cc2)c2cc(Cl)c3cccnc3c2O)CC1 (centres undefined)	22*	-20	-16	28	2	-3	1
Cc1cc(Cl)ccc1Oc1ccccc1C(=O)CC#N	20*	-2	20	8	1	0	-8
O=C(C1CCN(S(=O)(=O)c2ccc3[nH]c(=O)oc3c2)CC1)N1CCCN(Cc2ccccc2)CC1	nt	6	nt	nt	nt	nt	nt
C[C@@H]1Cn2cnc(C(=O)N(C)Cc3ccccc3)c2C(=O)N1	nt	4	nt	nt	nt	nt	nt
CN1CCN(C2Cc3cc(Cl)ccc3Sc3cc(F)ccc32)CC1 (centres undefined)	3	-7	2	20	6	nt	nt
COC(=O)c1ccc(N=CC2=C(O)CC(c3ccccc3)CC2=O)cc1 (centres undefined)	3	1	7	0	-3	nt	nt
Cc1ccccc1CN1CCCCC(NC(=O)Nc2cccc([N+](=O)[O-])c2)C1=O (centres undefined)	nt	2	nt	nt	nt	nt	nt
